Key:
[1] = Growth inhibition of human leukemia cells after 48 hrs by SRB assay; format: functional; conditions: Leukemia cell; for CC50: read-out: LC50 (the source's name)
Outline: (§1)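 Follow-up NCI panel testing over a 5-log dose range for each cell line. GI50, TGI and LC50 were monitored, with 5-fluorouracil run as the positive control. Values are grouped by tumour subpanel.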

Dihydrofolate reductase = molecular target: T1, Dihydrofolate reductase (Bos taurus, UniProt P00376); assay: Inhibition of bovine liver DHFR preincubated for 2 mins followed by addition of FH2 as substrate and NADPH
T1 sequence (P00376 whole entry): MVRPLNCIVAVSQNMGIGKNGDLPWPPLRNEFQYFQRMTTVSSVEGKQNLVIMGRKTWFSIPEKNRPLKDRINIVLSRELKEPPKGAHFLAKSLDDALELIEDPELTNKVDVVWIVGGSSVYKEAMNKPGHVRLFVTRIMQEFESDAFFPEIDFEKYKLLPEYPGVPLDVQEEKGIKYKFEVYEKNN

[2] = Growth inhibition of human NCI-H522 cells at 10 uM after 48 hrs by SRB assay relative to control; format: functional; conditions: NCI-H522, 48 h, read-out: GI
Outline: (§2)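 NCI 60-cell-line panel, nine tumor subpanels; compounds tested at a single dose of 10 μM in the primary screen.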

[3] = Growth inhibition of human K562 cells at 10 uM after 48 hrs by SRB assay relative to control; format: functional; conditions: K562, 48 h, read-out: GI; outline: as §2
[4] = Growth inhibition of human SKOV3 cells at 10 uM after 48 hrs by SRB assay relative to control; format: functional; conditions: SK-OV-3, 48 h, read-out: GI
Outline: (§3)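 Primary screen across the full NCI 60 human tumour cell line panel, which covers nine tumour subpanels. A single dose of 10 μM was applied to each line, and growth was recorded for each cell line.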

Cancer cell lines [5] = assay: Potency index, ratio of 5-fluorouracil GI50 to compound GI50 for human breast cancer cells; format: functional
Outline: (§4)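 GI50 for each cell line came from NCI panel testing over a 5-log dose range, with 5-fluorouracil tested alongside as the reference drug. The index relates the 5-fluorouracil GI50 to the compound GI50 within each tumour subpanel.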

[6] = Growth inhibition of human non-small cell lung cancer cells after 48 hrs by SRB assay; format: functional; conditions: Cancer cell lines; outline: as §1
Leukemia cell = assay: Potency index, ratio of 5-fluorouracil GI50 to compound GI50 for human leukemia cells; format: functional; outline: as §4
[7] = Growth inhibition of human renal cancer cells after 48 hrs by SRB assay; format: functional; conditions: Cancer cell lines; outline: as §1
[8] = Growth inhibition of human SK-MEL-5 cells at 10 uM after 48 hrs by SRB assay relative to control; format: functional; conditions: SK-MEL-5, 48 h, read-out: GI; outline: as §3
[9] = Growth inhibition of human NCI-H23 cells at 10 uM after 48 hrs by SRB assay relative to control; format: functional; conditions: NCI-H23, 48 h, read-out: GI; outline: as §2
[10] = Growth inhibition of human MDA-MB-231 cells at 10 uM after 48 hrs by SRB assay relative to control; format: functional; conditions: MDA-MB-231, 48 h, read-out: GI; outline: as §2
[11] = Growth inhibition of human T47D cells at 10 uM after 48 hrs by SRB assay relative to control; format: functional; conditions: read-out: GI; outline: as §3
[12] = Growth inhibition of human LOXIMVI cells at 10 uM after 48 hrs by SRB assay relative to control; format: functional; conditions: LOX IMVI, read-out: GI; outline: as §2
[13] = Growth inhibition of human breast cancer cells after 48 hrs by SRB assay; format: functional; conditions: Cancer cell lines; outline: as §1
[14] = Growth inhibition of human NCI-322M cells at 10 uM after 48 hrs by SRB assay relative to control; format: functional; conditions: read-out: GI; outline: as §2
[15] = Growth inhibition of human OVCAR4 cells at 10 uM after 48 hrs by SRB assay relative to control; format: functional; conditions: OVCAR-4, 48 h, read-out: GI; outline: as §2
[16] = Growth inhibition of human Hs 578T cells at 10 uM after 48 hrs by SRB assay relative to control; format: functional; conditions: read-out: GI; outline: as §2
Cancer cell lines [17] = assay: Potency index, ratio of 5-fluorouracil GI50 to compound GI50 for human ovarian cancer cells; format: functional; outline: as §4
[18] = Growth inhibition of human MCF7 cells at 10 uM after 48 hrs by SRB assay relative to control; format: functional; conditions: MCF7, 48 h, read-out: GI; outline: as §2
[19] = Growth inhibition of human OVCAR3 cells at 10 uM after 48 hrs by SRB assay relative to control; format: functional; conditions: OVCAR-3, 48 h, read-out: GI; outline: as §2
[20] = Growth inhibition of human OVCAR8 cells at 10 uM after 48 hrs by SRB assay relative to control; format: functional; conditions: OVCAR-8, 48 h, read-out: GI; outline: as §2
Cancer cell lines [21] = assay: Potency index, ratio of 5-fluorouracil GI50 to compound GI50 for human prostate cancer cells; format: functional; outline: as §4
[22] = Growth inhibition of human SF268 cells at 10 uM after 48 hrs by SRB assay relative to control; format: functional; conditions: SF-268, 48 h, read-out: GI; outline: as §2
[23] = Growth inhibition of human RXF393 cells at 10 uM after 48 hrs by SRB assay relative to control; format: functional; conditions: RXF 393, 48 h, read-out: GI; outline: as §2
[24] = Growth inhibition of human NCI/ADR-RES cells at 10 uM after 48 hrs by SRB assay relative to control; format: functional; conditions: read-out: GI; outline: as §2
[25] = Growth inhibition of human SF539 cells at 10 uM after 48 hrs by SRB assay relative to control; format: functional; conditions: SF-539, 48 h, read-out: GI; outline: as §2
[26] = Growth inhibition of human prostate cancer cells after 48 hrs by SRB assay; format: functional; conditions: Cancer cell lines; outline: as §1
Cancer cell lines [27] = assay: Potency index, ratio of 5-fluorouracil GI50 to compound GI50 for human colon cancer cells; format: functional; outline: as §4
[28] = Growth inhibition of human MOLT4 cells at 10 uM after 48 hrs by SRB assay relative to control; format: functional; conditions: MOLT-4, 48 h, read-out: GI; outline: as §2
[29] = Growth inhibition of human U251 cells at 10 uM after 48 hrs by SRB assay relative to control; format: functional; conditions: U-251, 48 h, read-out: GI; outline: as §3
[30] = Growth inhibition of human SF295 cells at 10 uM after 48 hrs by SRB assay relative to control; format: functional; conditions: SF-295, 48 h, read-out: GI; outline: as §2
[31] = Growth inhibition of human UACC62 cells at 10 uM after 48 hrs by SRB assay relative to control; format: functional; conditions: UACC-62, 48 h, read-out: GI; outline: as §3
[32] = Growth inhibition of human COLO205 cells at 10 uM after 48 hrs by SRB assay relative to control; format: functional; conditions: COLO 205, 48 h, read-out: GI; outline: as §2
[33] = Growth inhibition of human HL-60(TB) cells at 10 uM after 48 hrs by SRB assay relative to control; format: functional; conditions: HL-60, 48 h, read-out: GI
Outline: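 NCI disease-oriented human tumour cell line screen: primary single-dose assay at 10 μM across the full 60-cell-line panel spanning nine tumour subpanels.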

COc1ccccc1-n1c(SCc2cc(OC)c(OC)c(OC)c2)nc2ccc(Cl)cc2c1=O
GI50 [1]: 2.4 µM
TGI [1]: 86.5 µM
CC50 [1]: > 100 µM
IC50 (Dihydrofolate reductase): 0.1 µM
inhibition of growth at 10 µM [2]: < 10%
inhibition of growth at 10 µM [3]: 87.3%
inhibition of growth at 10 µM [4]: 40.6%
RatioGI50 (Cancer cell lines [5]): 2 - 10
GI50 [6]: 5.8 µM
LC50 (concentration killing 50% of cells) [6]: > 100 µM
TGI [6]: > 100 µM
RatioGI50 (Leukemia cell): 2 - 10
GI50 [7]: 10.6 µM
LC50 [7]: > 100 µM
TGI [7]: 93.5 µM
inhibition of growth at 10 µM [8]: 72.3%
inhibition of growth at 10 µM [9]: 63.9%
inhibition of growth at 10 µM [10]: 44.3%
inhibition of growth at 10 µM [11]: 56.1%
inhibition of growth at 10 µM [12]: 66.8%
GI50 [13]: 3.5 µM
LC50 [13]: > 100 µM
TGI [13]: 84.8 µM
inhibition of growth at 10 µM [14]: 44.9%
inhibition of growth at 10 µM [15]: 37%
inhibition of growth at 10 µM [16]: 60.4%
RatioGI50 (Cancer cell lines [17]): 2 - 10
inhibition of growth at 10 µM [18]: 84.4%
inhibition of growth at 10 µM [19]: 99.5%
inhibition of growth at 10 µM [20]: 44.7%
RatioGI50 (Cancer cell lines [21]): 2 - 10
inhibition of growth at 10 µM [22]: 58.4%
inhibition of growth at 10 µM [23]: 38.5%
inhibition of growth at 10 µM [24]: 79.8%
inhibition of growth at 10 µM [25]: 35.5%
GI50 [26]: 5.9 µM
LC50 (concentration killing 50% of cells) [26]: > 100 µM
TGI [26]: > 100 µM
RatioGI50 (Cancer cell lines [27]): 2 - 10
inhibition of growth at 10 µM [28]: 84.7%
inhibition of growth at 10 µM [29]: 74.5%
inhibition of growth at 10 µM [30]: 68.2%
inhibition of growth at 10 µM [31]: 65.7%
inhibition of growth at 10 µM [32]: 72%

COc1cc2nc(SCc3cc(OC)c(OC)c(OC)c3)n(Cc3ccccc3)c(=O)c2cc1OC
GI50 [1]: 1.9 µM
TGI [1]: > 100 µM
CC50 [1]: > 100 µM
IC50 (Dihydrofolate reductase): 2 µM
inhibition of growth at 10 µM [3]: 89.8%
inhibition of growth at 10 µM [4]: 70.2%
RatioGI50 (Cancer cell lines [5]): 2 - 10
GI50 [6]: 3.6 µM
LC50 (concentration killing 50% of cells) [6]: 94.5 µM
TGI [6]: 63.1 µM
RatioGI50 (Leukemia cell): 2 - 10
GI50 [7]: 4.7 µM
LC50 [7]: 85.7 µM
TGI [7]: 49.1 µM
inhibition of growth at 10 µM [9]: 79.6%
inhibition of growth at 10 µM [10]: 64%
inhibition of growth at 10 µM [11]: 64.1%
inhibition of growth at 10 µM [12]: 62.3%
GI50 [13]: 2.5 µM
LC50 [13]: 99.3 µM
TGI [13]: 47.4 µM
inhibition of growth at 10 µM [14]: 54.6%
inhibition of growth at 10 µM [15]: 55.8%
inhibition of growth at 10 µM [16]: 73.3%
RatioGI50 (Cancer cell lines [17]): 2 - 10
inhibition of growth at 10 µM [18]: 89.9%
inhibition of growth at 10 µM [19]: 93.8%
inhibition of growth at 10 µM [20]: < 10%
RatioGI50 (Cancer cell lines [21]): 2 - 10
inhibition of growth at 10 µM [22]: 62.2%
inhibition of growth at 10 µM [23]: 95.5%
inhibition of growth at 10 µM [33]: 88.1%
GI50 [26]: 4 µM
LC50 (concentration killing 50% of cells) [26]: > 100 µM
TGI [26]: > 100 µM
RatioGI50 (Cancer cell lines [27]): 2 - 10
inhibition of growth at 10 µM [28]: 83.3%
inhibition of growth at 10 µM [29]: 71%
inhibition of growth at 10 µM [30]: 80.3%
inhibition of growth at 10 µM [31]: 76.6%
inhibition of growth at 10 µM [32]: 92.6%

COc1ccc(CSc2nc3cc(OC)c(OC)cc3c(=O)n2-c2ccc(OC)cc2OC)cc1
IC50 (Dihydrofolate reductase): 0.3 µM
inhibition of growth at 10 µM [2]: 31.4%
inhibition of growth at 10 µM [3]: 12.9%
inhibition of growth at 10 µM [4]: < 10%
inhibition of growth at 10 µM [8]: 19.5%
inhibition of growth at 10 µM [9]: 21.7%
inhibition of growth at 10 µM [10]: 24.6%
inhibition of growth at 10 µM [11]: 24.4%
inhibition of growth at 10 µM [12]: 16.6%
inhibition of growth at 10 µM [14]: 19.4%
inhibition of growth at 10 µM [15]: 16.8%
inhibition of growth at 10 µM [16]: 13.3%
inhibition of growth at 10 µM [18]: 16.9%
inhibition of growth at 10 µM [19]: < 10%
inhibition of growth at 10 µM [20]: 10.8%
inhibition of growth at 10 µM [22]: 13.7%
inhibition of growth at 10 µM [23]: 24.5%
inhibition of growth at 10 µM [24]: 20.5%
inhibition of growth at 10 µM [25]: < 10%
inhibition of growth at 10 µM [33]: < 10%
inhibition of growth at 10 µM [28]: 20.6%
inhibition of growth at 10 µM [29]: < 10%
inhibition of growth at 10 µM [30]: 10.4%
inhibition of growth at 10 µM [31]: 19.8%
inhibition of growth at 10 µM [32]: < 10%

From ChEMBL document CHEMBL3860041, “Synthesis, biological evaluation and molecular modeling study of some new methoxylated 2-benzylthio-quinazoline-4(3H)-ones as nonclassical antifolates” (Bioorg Med Chem Lett, 2016)
